Screens (PubChem BioAssay)
rRNA inh HTS – reduced GFP signal of wild-type E. coli, primary screen, bacterial rRNA inhibitor project, GFP/RFP fluorescence, OD600, single point. E. coli WT GFP vs humanized-ribosome RFP mutants, 24 h; active compounds read low; DMSO median 0, no signal -100. GFP signal change (wild-type ribosome), % (no concentration beside the values). actives 1.6% (n = 350,000);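 active = significant combined selectivity score with lowered wild-type GFP, culture density cut under 30%, mutant RFP and density less affected; inactive = any of these conditions unmet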
HIV Env fusion – inhibitors of HIV-1 Env-driven cell-cell fusion, primary screen, HeLa-JRFL effector, CEM21 target cells, luciferase | actives 1.1% (n = 360,000) | inhibition, % at 12.3 µM | AID 651610, 2012;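 active = mean replicate inhibition score of at least 50 and every replicate individually at or above 50; inconclusive = only one of the two criteria met; inactive = mean below 50 and not all replicates reaching 50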;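 note: 0% = plate neutral controls and 100% = maraviroc near 300 nM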
miR122 inh – miR-122 Renilla sensor signal increase in Huh7, primary screen, miR-122 inhibitor project, cell-based, single point, plate reader; Huh7 miR-122 Renilla luciferase sensor, 48 h; neutral wells = 0, positive control = 100; activation (reporter increase), % at 12.5 µM; actives 0.3% (n = 340,000); AID 602342, 2012;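 active = mean replicate activation score at least 90 and every replicate individually at or above 90; inconclusive = only one of the two criteria met; inactive = neither criterion met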;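 note: higher luciferase means less miR-122 activity so hits act as miR-122 inhibitors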
S100A4 inh HTS – inhibitors of S100A4-myosin IIA peptide binding, primary screen, biochemical, fluorescence polarization, TAMRA-MyoIIA peptide. Protein S100-A4 (Homo sapiens), P26447. inhibition, % at 10.7 µM. actives 0.14% (n = 360,000). AID 652163, 2013;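 active = mean inhibition of at least 70% across replicates, with every replicate also reaching that level; inconclusive = mean inhibition reaches 70% but some replicates fall short; inactive = mean inhibition below 70%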
Target sequence (P26447 whole entry, looked up): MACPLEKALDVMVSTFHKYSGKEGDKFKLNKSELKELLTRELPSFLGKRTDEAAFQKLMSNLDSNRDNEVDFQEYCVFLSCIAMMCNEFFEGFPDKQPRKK
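assay system = human S100A4 monomer with TAMRA-labelled myosin IIA peptide | also added = labelled myosin peptide probe, 5 nM | incubation = 5 min between mix addition and reading | control set = DMSO and TFP controls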
Vif imaging – HIV Vif self-association inhibitors, primary screen, imaging, HEK293T, single point; actives 0.35% (n = 340,000); AID 602346, 2012; inhibition, % at 7.49 µM; HEK293T cells, Vif self-association by quenched fluorescence, 24 h; in the data active = inhibition above about 50%, passing the limit was not always enough; inconclusive = no clear call, values can overlap the other calls; inactive = below about 31%
FN deposition inh – inhibitors of fibronectin matrix deposition, primary screen, AH1F cells, Alexa488-fibronectin fluorescence, plate reader; AH1F fibroblasts, overnight; AID 743247, 2014; inhibition, % at 12.6 µM; actives 0.086% (n = 350,000);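 active = mean inhibition across replicates of 30% or more, regardless of how many single replicates reach that level; inconclusive = mean under 30% yet at least half of replicates reach 30%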;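 note: positive control wells lacked labelled fibronectin entirely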
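Material: AH1F fibroblasts assembling fluorescent fibronectin matrix; amount: 10000 AH1F cells/well; medium: DMEM, 2% serum; reagent: Alexa488-fibronectin, 24 nM final in well; dosing: single compound dose, delivered by pin transfer; incubation: 1 h adhesion, overnight exposure; detection: fluorescence after three HBSS washes, excitation 485 nm, emission 525 nm; measure: fibronectin deposition inhibition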
Numbers without * were called inactive; ? = inconclusive; · = not tested or not shown; [ ] = dose if it differs, or a comment. A selection: hits, their analogues and other compounds. The true share with any hit is near 2.6%.

SMILES | rRNA inh HTS | HIV Env fusion | miR122 inh | S100A4 inh HTS | Vif imaging | FN deposition inh
O=C(CSc1ccsc1[N+](=O)[O-])NCc1ccccc1 | -5 | 4 | 7 | 104* | -4 | -6
CN(C)S(=O)(=O)c1ccc2c(c1)nc(CCC(=O)NCC1CCCCC1)n2C | · | 21 | 164* | · | 9 | 5
COCCn1c(C)cc(C(=O)CSc2n[nH]c(N)n2)c1C | · | -29 | -1 | · | ? | -1
CCCN1[C@H](C(=O)OC)[C@@H](CO)[C@@H]2Cn3c(ccc(-c4ccc(F)cc4)c3=O)[C@@H]21 | -2 | · | -4[16.7 µM] | -2 | · | ·
C/C=C/c1ccc2c(c1)O[C@H](CN(C)C(=O)NCCC)[C@@H](C)CN([C@@H](C)CO)S2(=O)=O | 3 | 2[16.7 µM] | -8[16.7 µM] | 3 | · | ·
NC(=O)COc1ccc(Nc2nnc(-c3ccc(O)cc3)c3ccccc23)cc1 | -25* | 3 | -11 | 6 | -14 | 3
C[C@@H]1CN([C@H](C)CO)C(=O)c2cc(C#C[C@@H](C)O)cnc2O[C@H]1CN(C)C(=O)c1ccccc1F | 2 | 5[16.7 µM] | 0[16.7 µM] | 9 | · | ·
CC(=O)c1cccc(NC(=S)NCCc2ccc(F)cc2)c1 | -26 | -1 | · | -7 | 4 | 6
CC(=O)N(C)C[C@@H]1Oc2ncc(C3=CCCC3)cc2C(=O)N([C@@H](C)CO)C[C@H]1C | 1 | 2[16.7 µM] | 5[16.7 µM] | -8 | · | -2
COc1ccc(-n2c(-c3ccc(Cl)cc3)c[n+]3c2CCCCC3)cc1 | -32* | -7 | · | -4 | 1 | 5
O=C(N(Cc1ccccc1)c1ccccn1)C12CC3CC(CC(C3)C1)C2 | · | 122* | 4 | · | -4 | -2
O=C(c1cccc(F)c1)N1CC2(C1)[C@@H](c1ccccc1)[C@@H](CO)N2C(=O)C1CCCC1 | -5 | · | · | -4 | · | 10
O=C(C[C@H]1CC[C@@H](NC(=O)c2cccc(F)c2)[C@@H](CO)O1)NCc1ccc(Oc2ccccc2)cc1 | -2 | 71*[16.7 µM] | · | 1 | · | ·
O=C(C[C@H]1CC[C@@H]2[C@H](COC[C@@H](O)CN2C(=O)Nc2ccc(F)cc2)O1)NCCc1ccccc1 | 0 | -11[16.7 µM] | 0[16.7 µM] | 106* | · | -1
C[C@H]1CN([C@@H](C)CO)S(=O)(=O)c2ccc(C#CC3CCCC3)cc2O[C@@H]1CN(C)Cc1cccnc1 | -14 | 21[16.7 µM] | 38[16.7 µM] | 26 | · | 9
O=[N+]([O-])c1cccnc1N1CCN(c2ccccc2F)CC1 | -34* | 5 | · | -1 | 2 | -8
COc1ccc(C(=O)COC(=O)c2ccccc2O)c(OC)c1 | -18* | -67 | 5 | 2 | 2 | -4
CCCn1c(SCc2ccc(C(=O)OC)o2)nc2ccccc2c1=O | 5 | 36 | · | -1 | -11 | -1
CC(CN1CCOCC1)(NS(=O)(=O)c1ccccc1)c1ccccc1 (stereo unspecified) | -8 | · | 1 | 0 | -3 | ·
COc1ccc(S(=O)(=O)Nc2ccc3c(c2)C(=O)N([C@@H](C)CO)C[C@@H](C)[C@@H](CN(C)C(=O)Cc2ccccc2)OCCCC[C@@H](C)O3)cc1 | -2 | 2[16.7 µM] | -2[16.7 µM] | -24 | · | ·
C[C@@H]1CCCCO[C@H](CN(C)C(=O)Nc2ccc(C(F)(F)F)cc2)[C@H](C)CN([C@@H](C)CO)C(=O)c2cc(NC(=O)Nc3ccccc3)ccc2O1 | 1 | 30[16.7 µM] | -2[16.7 µM] | -10 | · | -2
CC(Oc1ccc(Cl)cc1Cl)C(=O)Nc1ccc2oc(-c3ccncc3)nc2c1 (stereo unspecified) | · | 64* | -6 | · | -41 | 8
NC(CCc1ccccc1)c1csc(NC(=O)Nc2ccccc2Oc2ccccc2)n1 (stereo unspecified) | -28 | 90* | · | 0 | -2 | -13
CC(C)(C)c1ccc(C(=O)Nc2ccc(CC(=O)O)cc2)o1 | · | 85* | · | · | 0 | -2
Cc1cc(NC(=O)CN2CCC(n3nnc4cc(C(F)(F)F)ccc43)CC2)no1 | 2 | · | -5 | 3 | -5 | ·
SMILES | rRNA inh HTS | HIV Env fusion | miR122 inh | S100A4 inh HTS | Vif imaging | FN deposition inh
CC[C@]12c3[nH]c4ccc(Cl)cc4c3CCN1C(=O)[C@@H](CC(=O)NCC13CC4CC(CC(C4)C1)C3)C[C@@H]2C(=O)N1CCN(C(=O)C2CC2)CC1 | 11 | 58* | -11 | -5 | · | ·
CCCNC(=O)c1ccccc1NC(=O)c1ccccc1N(C)S(=O)(=O)c1ccccc1 | · | 72* | -3 | · | -18 | -3
O=c1[nH][nH]cc1C=Nc1ccccc1O | · | 72* | -24 | · | 1 | ·
COCCNC(=O)C[C@@H]1CC[C@H]2[C@@H](COC[C@@H](O)CN2Cc2cccc(-c3ccncc3)c2)O1 | 8 | 21[16.7 µM] | -2[16.7 µM] | -4 | · | -3
C[C@H]1CCCCO[C@H](CN(C)Cc2ccccc2)[C@@H](C)CN([C@@H](C)CO)C(=O)c2cc(NC(=O)C3CCCCC3)ccc2O1 | 3 | 28[16.7 µM] | 4[16.7 µM] | 0 | · | ·
COc1ccc(CNS(=O)(=O)c2ccc3c(c2)N(C(C)=O)CC(C)S3)cc1 (stereo unspecified) | -1 | 13 | 4 | -6 | -3 | -3
O=S(=O)(c1cccc(F)c1)N1CC[C@H]2[C@H](CO)Nc3ccc(-c4cccc(F)c4)cc3[C@H]21 | -17 | · | 47[16.7 µM] | · | · | 36*
CC(=O)c1c(C)[nH]c(C(=O)OCc2ccccc2)c1C | -8 | 3 | · | -5 | -19 | 3
Nc1nccc(SCc2ccc(Cl)cc2Cl)n1 | -2 | -3 | · | -1 | -3 | ·
CC(NC1CCCCC1)C(=O)NN=C(c1ccccc1)c1ccccc1 (stereo unspecified) | -25* | 24 | · | 0 | 9 | ·
O=C(Nc1cccc(-c2cn3ccccc3n2)c1)c1ccccc1 | -32* | -14 | · | -7 | -7 | -4
C/C=C/c1ccc([C@H]2[C@H](CO)N(S(=O)(=O)Cc3ccccc3)C23CN(C(=O)C2CCOCC2)C3)cc1 | 1 | · | · | · | · | ·
CCc1ccc(S(=O)(=O)Nc2ccc(-c3ccc4nnc(C)n4n3)cc2)s1 | 6 | · | 28 | 6 | 70* | 2
CC(=O)Nc1ccc(NC(=O)c2ccc(NS(=O)(=O)c3cc(C(C)(C)C)ccc3C)cc2)cc1 | 3 | -4 | · | -2 | 4 | ·
O=C(NN=Cc1cc(Br)c(O)c(Br)c1)c1ccccc1NS(=O)(=O)c1cccs1 | -25* | 0 | · | -3 | 0 | 2
CC(C)NC(=O)N(C)C[C@@H]1Oc2ccc(NC(=O)Cc3ccccc3)cc2C(=O)N([C@H](C)CO)C[C@@H]1C | 3 | · | 3[16.7 µM] | 1 | · | ·
Cc1nnc(NC(=O)CSc2nc3ccccc3[nH]2)s1 | 0 | -19 | · | 0 | 0 | -17
